The subject of data set [1] is Mus musculus. The data set can be described thus: Compound was tested for anticonvulsant activity after intraperitoneal injection into mice by using MES screen test after 1 hr. Type of data set: functional. The note with it: ip. Summed up:
(§1)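 Quantitative intraperitoneal mouse testing in the MES, scPTZ or rotorod neurotoxicity screens at the peak time given for each compound (0.25–2 h). ED50 or TD50 reported in mg/kg with 95% CI and slope (SE).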

In data set [2] the test system is Rattus norvegicus. The data set can be described thus: Compound was tested for anticonvulsant activity after Oral Administration into Rats by using MES screen test after 1h,dose 12.5 mg/kg; number of rats out of four which were protected. Type of data set: functional. Summed up:
(§2)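 Rats received the compound orally. […] Rats were tested in the MES screen at 0.25, 0.5, 1, 2 and 4 h. Each value is the number of rats protected out of 4. The test followed NINDS procedures.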

The test system of data set [3] is Rattus norvegicus. The data set can be described thus: Anticonvulsant activity after oral administration into rats. Type of data set: functional. The arrangement: concentration or dose not given beside the values.
Data set [4] is described as follows: Protection index = TD50/ED50 (scPTZ ). Type of data set: ADME. Conditions: read-out: PI. In outline: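 Protection index calculated as TD50/ED50 from mouse intraperitoneal scPTZ ED50 and rotorod TD50 values, each taken at its own peak time.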
The subject of data set [5] is Rattus norvegicus. The data set can be described thus: Compound was tested for anticonvulsant activity after Oral Administration into Rats by using MES screen test after 0.25h,dose 12.5 mg/kg; number of rats out of four which were protected. Type of data set: functional. In outline: as §2
The nature of data set [6]: Protection index = TD50/ED50 (MES). The note with it: mouse, in vivo; read-out: PI.
In data set [7] the test system is Rattus norvegicus. The data set can be described thus: Compound was tested for anticonvulsant activity after Oral Administration into Rats by using MES screen test after 2h,dose 12.5 mg/kg; number of rats out of four which were protected. Type of data set: functional. In outline: as §2
The test system of data set [8] is Rattus norvegicus. The data set can be described thus: Compound was tested for anticonvulsant activity after Oral Administration into Rats by using MES screen test after 4h,dose 12.5 mg/kg; number of rats out of four which were protected. Type of data set: functional. In outline:
as §2

Data set [9] relates to Mus musculus. The data set can be described thus: Anticonvulsant activity after intraperitoneal injection into mice by using scPTZ screen after 0.5 hr. Type of data set: functional.
Data set [10] has as its system Mus musculus. The data set can be described thus: Anticonvulsant activity after intraperitoneal injection into mice measured in a maximal electroshock scree (MES) screen. Type of data set: functional.
Data set [11] is described as follows: Compound was tested for toxicity after intraperitoneal injection into mice by using neurotoxicity screen test after 1 hr. Type of data set: organism-based. The note with it: mouse, in vivo, ip. Summed up: as §1
In data set [12] the test system is Mus musculus. The data set can be described thus: Compound was tested for toxicity after intraperitoneal injection into mice by using toxicity screen test after 4 hr. Conditions: in vivo, ip. Type of data set: organism-based. Summed up: (§3)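 Mice injected intraperitoneally at 30, 100 and 300 mg/kg and examined 0.5 and 4 h afterwards. Each entry is the minimum dose giving activity (MES protection, scPTZ protection, or rotorod failure for neurotoxicity) in half or more of the mice. Activity is called absent if nothing occurs at 300 mg/kg.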

For data set [13], the system named is Mus musculus. The data set can be described thus: Anticonvulsant activity after intraperitoneal injection into mice by using MES screen test after 0.5 hr. Type of data set: functional.
Data set [14] concerns Mus musculus. The data set can be described thus: Compound was tested for anticonvulsant activity after intraperitoneal injection into mice by using scPTZ screen test after 0.5 hr. Type of data set: functional. Conditions: ip. In outline: as §3
Data set [15] relates to Rattus norvegicus. The data set can be described thus: Compound was tested for anticonvulsant activity after Oral Administration into Rats by using MES screen test after 4h,dose 12.5 mg/kg; No activity was demonstarted. Type of data set: functional, organism-based. The arrangement: dose 12.5 mg/kg. Summed up:
as §2

The test system of data set [16] is Mus musculus. The data set can be described thus: Anticonvulsant activity after intraperitoneal injection into mice by using scPTZ screen test after 4 hr. Type of data set: functional.
Data set [17] has as its system Rattus norvegicus. The data set can be described thus: Compound was tested for anticonvulsant activity after Oral Administration into Rats by using MES screen test after 2h.,dose 12.5 mg/kg; number of rats out of four which were protected. Type of data set: functional. Summed up:
as §2

For data set [18], the system named is Rattus norvegicus. The data set can be described thus: Compound was tested for anticonvulsant activity after Oral Administration into Rats by using MES screen test after 0.25h,dose 12.5 mg/kg; No activity was demonstarted. Type of data set: functional, organism-based. The arrangement: dose 12.5 mg/kg. Summed up: as §2
The test system of data set [19] is Rattus norvegicus. The data set can be described thus: Compound was tested for anticonvulsant activity after Oral Administration into Rats by using MES screen test after 0.5h,dose 12.5 mg/kg; No activity was demonstarted. Type of data set: functional, organism-based. The arrangement: dose 12.5 mg/kg. In outline: as §2
Data set [20] concerns Mus musculus. The data set can be described thus: Compound was tested for toxicity after intraperitoneal injection into mice using toxicity screen test. Conditions: in vivo, ip.
Data set [21] deals with Rattus norvegicus. The data set can be described thus: Compound was tested for anticonvulsant activity after Oral Administration into Rats by using MES screen test after 4h,dose 50 mg/kg; number of rats out of four which were protected. Type of data set: functional. In outline: as §2
The test system of data set [22] is Rattus norvegicus. The data set can be described thus: Compound was tested for anticonvulsant activity after Oral Administration into Rats by using MES screen test after 2h,dose 50 mg/kg; number of rats out of four which were protected. Type of data set: functional. Summed up: as §2
The subject of data set [23] is Rattus norvegicus. The data set can be described thus: Compound was tested for anticonvulsant activity after Oral Administration into Rats by using MES screen test after 0.25h,dose 50 mg/kg; No activity was demonstarted. Type of data set: functional, organism-based. The arrangement: dose 50 mg/kg. Summed up: as §2
Data set [24] in a line: Compound was tested for […] after intraperitoneal injection into mice by using neurotoxicity screen test after 2 hr. Type of data set: organism-based. Conditions: mouse, in vivo, ip. In outline:
as §1

In data set [25] the test system is Rattus norvegicus. The data set can be described thus: Compound was tested for anticonvulsant activity after Oral Administration into Rats by using MES screen test after 1h,dose 50 mg/kg; number of rats out of four which were protected; number of rats out of four which were protected. Type of data set: functional. Summed up: as §2
The subject of data set [26] is Mus musculus. The data set can be described thus: Compound was tested for anticonvulsant activity after intraperitoneal injection into mice by using MES screen test after 0.5 hr. Type of data set: functional. Conditions: ip. In outline: as §3
In data set [27] the test system is Rattus norvegicus. The data set can be described thus: Compound was tested for anticonvulsant activity after Oral Administration into Rats by using MES screen test after 0.5h,dose 50 mg/kg; number of rats out of four which were protected. Type of data set: functional. Summed up: as §2
For data set [28], the system named is Rattus norvegicus. The data set can be described thus: Compound was tested for anticonvulsant activity after Oral Administration into Rats by using MES screen test after 1h,dose 15 mg/kg; number of rats out of four which were protected. Type of data set: functional. In outline: as §2
For data set [29], the system named is Rattus norvegicus. The data set can be described thus: Compound was tested for anticonvulsant activity after Oral Administration into Rats by using MES screen test after 0.5h,dose 15 mg/kg; No activity was demonstarted. Type of data set: functional, organism-based. On the set-up: dose 15 mg/kg. In outline:
as §2

Data set [30] relates to Rattus norvegicus. The data set can be described thus: Compound was tested for anticonvulsant activity after Oral Administration into Rats by using MES screen test after 0.25h,dose 15 mg/kg; No activity was demonstarted. Type of data set: functional, organism-based. On the set-up: dose 15 mg/kg. In outline:
as §2

The test system of data set [31] is Rattus norvegicus. The data set can be described thus: Compound was tested for anticonvulsant activity after Oral Administration into Rats by using MES screen test after 4h,dose 15 mg/kg; number of rats out of four which were protected. Type of data set: functional. Summed up: as §2
The test system of data set [32] is Rattus norvegicus. The data set can be described thus: Compound was tested for anticonvulsant activity after Oral Administration into Rats by using MES screen test after 2h,dose 15 mg/kg; number of rats out of four which were protected. Type of data set: functional. Summed up: as §2
The nature of data set [33]: Compound was tested for toxicity after oral administration in rat by using neurotoxicity screen test after 0.25-24 hr. Type of data set: organism-based. Conditions: in vivo. In outline: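 Rat neurotoxicity after oral dosing, observed at 0.25, 0.5, 1, 2, 4, 6, 8 and 24 h (8 h omitted for one compound).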
The nature of data set [34]: Compound was tested for toxicity after intraperitoneal injection into mice by using neurotoxicity screen test after 4 hr. Type of data set: organism-based. The note with it: mouse, in vivo, ip. In outline: as §3
The test system of data set [35] is Mus musculus. The data set can be described thus: Compound was tested for anticonvulsant activity after intraperitoneal injection into mice by using scPTZ screen test after 4 hr. Conditions: ip. Type of data set: functional. Summed up: as §3
The test system of data set [36] is Mus musculus. The data set can be described thus: Toxicity after intraperitoneal injection into mice by using toxicity screen test after 0.5 hr. Type of data set: organism-based. Conditions: in vivo, ip. Summed up: as §3
The subject of data set [37] is Rattus norvegicus. The data set can be described thus: Compound was tested for anticonvulsant activity after Oral Administration into rat by using MES screen test at 4 hr. Type of data set: functional. Summed up:
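Rats dosed orally, typically at 50 mg/kg first, then mostly 12.5 mg/kg (some compounds at 30 mg/kg), and tested by maximal electroshock. Four rats per compound, scored at 0.25, 0.5, 1, 2 and 4 h as the number of rats protected out of 4.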

In data set [38] the test system is Mus musculus. The data set can be described thus: Compound was tested for anticonvulsant activity after intraperitoneal injection into mice by using MES screen test after 4 hr. Type of data set: functional. The note with it: ip. Summed up:
as §3

Consider `C/C(=N/NC(N)=O)c1ccc(Sc2ccc(Br)cc2)cc1`, for which the ED50 in [1] amounted to 3.82 mg/kg; in data set [14] it was 41.9 mg/kg. Moreover, the Activity in [2] is 4; in data set [3], 3; in data set [5], 1; in data set [7] it was 4; in data set [8], 4. Further, the figures for the selectivity ratio in [4] and in data set [6] were 1.03 and 11.3, respectively. The Dose in data set [9] was found to be 300 mg/kg; in data set [10] it was 30 mg/kg; in data set [12], 300 mg/kg; in data set [13] it was 100 mg/kg. In data set [11], this compound returned a TD50 at 1 h of 43.2 mg/kg.
In the case of `NC(=O)N/N=C\c1ccc(OCc2ccccc2)cc1`, the Activity in data set [2] was 1; in data set [15], “No activity”; in [17], 1; in data set [18], “No activity”; in data set [19], “No activity”. The Dose was 100 mg/kg in data set [16], 300 mg/kg in data set [10] and 300 mg/kg in data set [13].
`NC(=O)N/N=C\c1ccc(Oc2cccc(Cl)c2)cc1`: the Dose in data set [20] amounted to 300 mg/kg; in data set [16], 300 mg/kg; in data set [9], 30 mg/kg; in [10], 100 mg/kg; in data set [12] it was 100 mg/kg; in data set [13], 30 mg/kg. Further, the Activity in [21] was 4; in data set [22] it was 4; in data set [23], “No activity”; in [25], 4; in data set [27], 4. For the same compound, the TD50 at 2 h in data set [24] was determined as 64.5 mg/kg. The figures for the ED50 in data set [26] and in data set [14] were 27.7 mg/kg and 41.2 mg/kg, respectively.
In the case of `CCC(C)(C)c1ccc(Oc2ccc(/C=N/NC(N)=O)cc2)cc1`, the Activity in data set [28] is 2; in [29] it was “No activity”; in data set [30], “No activity”; in [31], 4; in data set [32], 3. The Dose in data set [13] stood at 300 mg/kg.
In turn, `CC(C)(C)c1ccc(Oc2ccc(/C=N\NC(N)=O)cc2)cc1` returned a TD50 in [33] greater than 500 mg/kg. In addition, the Activity in data set [2] was 4; in data set [7], 4; in data set [8] it was 4; in data set [18], “No activity”; in data set [19], “No activity”. In data set [34], this compound returned a TD50 at 4 h of 106 mg/kg. Besides, the ED50 in [35] was greater than 150 mg/kg; in [37] it was 1.68 mg/kg; in data set [38], 8.87 mg/kg. The Dose was found to be 100 mg/kg in [16]; 100 mg/kg in [36]; 30 mg/kg in data set [10]; 100 mg/kg in [12]; 100 mg/kg in [13].

The record behind these values is ChEMBL document CHEMBL1129428 (J Med Chem, 1996).
